In ChEMBL document CHEMBL4680349, “Design, synthesis and evaluation of 1-benzyl-1H-imidazole-5-carboxamide derivatives as potent TGR5 agonists” (Bioorg Med Chem, 2021):
pEC50, pIC50: −log10 of the molar value. Activity calls are given as the source filed them.

How the values were obtained:
[1] = target: T1, G-protein coupled bile acid receptor 1 (Homo sapiens) (UniProt Q8TDU6); experiment: Agonist activity at human TGR5 transfected in HEK293T cells assessed intracellular cAMP level at 40 uM by HTRF assay; type: functional, cell-based; conditions: filed as agonist
T1 sequence (whole entry): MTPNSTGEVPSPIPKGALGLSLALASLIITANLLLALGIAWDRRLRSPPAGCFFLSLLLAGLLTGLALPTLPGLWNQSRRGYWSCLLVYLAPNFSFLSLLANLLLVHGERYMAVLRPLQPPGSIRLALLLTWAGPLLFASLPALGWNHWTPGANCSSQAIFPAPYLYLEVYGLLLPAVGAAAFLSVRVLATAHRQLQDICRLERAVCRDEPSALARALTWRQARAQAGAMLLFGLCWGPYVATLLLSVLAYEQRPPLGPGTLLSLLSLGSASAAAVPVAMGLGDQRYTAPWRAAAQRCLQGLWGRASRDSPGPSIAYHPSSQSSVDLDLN
Outline: (§1)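 HEK293T stable line made by lentiviral transfection with drug selection. cAMP measured by HTRF cAMP dynamic 2 kit. Compounds from 10 mM DMSO stocks. 10 μM LCA defined as 100% and 0.1% DMSO as 0% hTGR5 activation. Mean of three independent experiments.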

[2] = target: T1, G-protein coupled bile acid receptor 1 (Homo sapiens); experiment: Agonist activity at human TGR5 transfected in HEK293T cells assessed intracellular cAMP level at 10 uM by HTRF assay; type: functional, cell-based; outline: as §1
[3] = target: T2, G-protein coupled bile acid receptor 1 (Homo sapiens, UniProt Q8TDU6); experiment: Agonist activity at human TGR5 transfected in HEK293T cells assessed intracellular cAMP level by HTRF assay; type: functional, cell-based
T2 sequence (Q8TDU6 whole entry): T1 sequence (whole entry)

[4] = target: T3, G-protein coupled bile acid receptor 1 (Mus musculus, UniProt Q80SS6); experiment: Agonist activity at mouse TGR5 transfected in HEK293T cells assessed intracellular cAMP level by HTRF assay; type: functional, cell-based
T3 sequence (Q80SS6 whole entry): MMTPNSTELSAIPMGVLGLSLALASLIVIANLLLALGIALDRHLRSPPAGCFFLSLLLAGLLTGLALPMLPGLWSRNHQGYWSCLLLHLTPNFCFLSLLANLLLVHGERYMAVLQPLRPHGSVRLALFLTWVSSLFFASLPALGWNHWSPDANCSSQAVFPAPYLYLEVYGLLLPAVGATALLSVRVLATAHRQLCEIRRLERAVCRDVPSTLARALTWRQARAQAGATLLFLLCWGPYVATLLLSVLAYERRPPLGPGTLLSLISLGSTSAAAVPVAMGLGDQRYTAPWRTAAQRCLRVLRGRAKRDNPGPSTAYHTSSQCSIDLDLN
Outline: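 Run by the same cAMP HTRF method used for human TGR5, with compounds from 10 mM DMSO stocks. EC50 given as mean ± SEM of three independent experiments.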

[5] = Stability of the compound in human plasma assessed as parent compound remaining measured after 120 mins; type: ADME, cell-free; conditions: read-out: Stabilty
Mus musculus [6] = experiment: Induction of GLP-1 secretion in TGR5 knock out C57BL/6J mouse assessed as serum GLP-1 level at 30 mg/kg, po followed by 2 g/kg glucose orally administered measured after 5 mins by ELISA relative to control; type: functional, organism-based
Outline: (§2)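 Eight-week-old WT or TGR5−/− mice fasted overnight, then given vehicle (0.25% CMC) or compound 30 mg/kg orally. Oral glucose 2.0 g/kg 1 h later. Blood taken 5 min after glucose into tubes with DPP IV inhibitor and EDTA. Serum active GLP-1(7–36 amide) measured by ELISA.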

Mus musculus [7] = experiment: In vivo agonist activity at TGR5 in wild type C57BL/6J mouse assessed as induction of GLP-1 secretion at 30 mg/kg, po followed by 2 g/kg glucose orally administered measured after 5 mins by ELISA relative to control; type: functional, organism-based; outline: as §2
[8] = Stability of the compound in human plasma assessed as parent compound remaining measured after 60 mins; type: ADME, cell-free; conditions: read-out: Stabilty
[9] = target: T4, Bile acid receptor (Homo sapiens) (UniProt Q96RI1); experiment: Agonist activity at GST-tagged human FXR-LBD using biotinylated SRC-1 peptide as substrate at 20 uM by HTRF assay
T4 sequence (whole entry): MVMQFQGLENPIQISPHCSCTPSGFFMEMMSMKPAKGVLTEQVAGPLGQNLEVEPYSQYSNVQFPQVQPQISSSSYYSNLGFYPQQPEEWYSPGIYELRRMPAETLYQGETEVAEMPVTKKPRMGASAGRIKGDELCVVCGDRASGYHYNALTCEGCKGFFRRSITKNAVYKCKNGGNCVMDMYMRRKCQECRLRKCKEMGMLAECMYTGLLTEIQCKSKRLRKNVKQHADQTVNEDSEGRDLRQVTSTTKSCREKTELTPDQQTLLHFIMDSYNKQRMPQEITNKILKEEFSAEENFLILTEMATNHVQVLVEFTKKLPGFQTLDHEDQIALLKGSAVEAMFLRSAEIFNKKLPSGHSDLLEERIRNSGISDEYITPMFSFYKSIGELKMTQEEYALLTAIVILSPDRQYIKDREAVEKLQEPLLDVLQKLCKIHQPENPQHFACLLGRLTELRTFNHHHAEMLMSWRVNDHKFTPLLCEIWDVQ
Outline: (§3)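 Reaction mix in HTRF buffer (50 mM Hepes pH 7.0, 125 mM KF, 0.125% CHAPS, 0.05% dry milk): 10 nM GST-FXRα LBD, 100 nM biotin-SRC1, 0.83 nM Eu-anti-GST, 41.75 nM streptavidin-XL665. Incubated at room temperature, read as (665/620 nm)×10,000. 50 μM CDCA defined as 100% and 0.1% DMSO as 0% activation.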

[10] = target: T4, Bile acid receptor (Homo sapiens); experiment: Agonist activity at GST-tagged human FXR-LBD using biotinylated SRC-1 peptide as substrate at 50 uM by HTRF assay; outline: as §3
A549 = experiment: Cytotoxicity against human A549 cells assessed as reduction in cell viability incubated for 24 hrs by CCK8 assay; type: functional, cell-based; conditions: A549, 24 h
Outline: (§4)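 Cells exposed to compounds for 24 h, then viability read by CCK8 assay to give IC50.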

[11] = target: T4, Bile acid receptor (Homo sapiens); experiment: Agonist activity at GST-tagged human FXR-LBD using biotinylated SRC-1 peptide as substrate at 10 uM by HTRF assay; outline: as §3
Mus musculus [12] = experiment: Antidiabetic activity against in C57BL/6J mouse assessed reduction in glucose AUC at 30 mg/kg, po pretreated for 60 mins followed by 2 g/kg glucose orally administered measured upto 120 mins by OGTT method relative to control; type: functional; parameters: scale not given: the % may be the effect or the level left; conditions: time min <=180
HeLa = experiment: Cytotoxicity against human HeLa cells assessed as reduction in cell viability incubated for 24 hrs by CCK8 assay; type: functional, cell-based; outline: as §4

Structure (SMILES)	Activity [1] [%]	Activity ([2]; filed as agonist) [%]	pEC50 [3]	also measured
C[C@H](c1ccccc1)n1cncc1C(=O)N(C)c1ccc(Cl)cc1	71.9	63.1	–	–
C[C@H](c1ccccc1)n1cncc1C(=O)N1CCN(c2ccccc2)CC1	81.6	41.7	–	–
Cc1ccc(NC(=O)c2cncn2[C@H](C)c2ccccc2)cc1	63.3	–	–	Activity [2]: 20.2%
Cc1ccc(N(C)C(=O)c2cncn2[C@H](C)c2ccccc2)cc1	86.7	62.1	–	–
C[C@H](c1ccccc1)n1cncc1C(=O)Nc1ccc(F)cc1	85.2	51.3	–	–
O=C(c1cncn1Cc1ccc(Cl)cc1Cl)N1CCN(C2CC2)c2ccccc21	–	–	8.17	remaining at 2 h [5]: 104%; Activity (Mus musculus [6]): inactive; Activity (Mus musculus [7]): Active; remaining at 1 h [8]: 107%; Activity [9]: 1.6%; pEC50 [4]: 6.21; Activity [10]: -1.1%; pIC50 (A549): < 4.30; Activity [11]: 1.1%; Activity (Mus musculus [12]): 15.8%; pIC50 (HeLa): < 4.30
C[C@H](c1ccccc1)n1cncc1C(=O)Nc1ccc(Cl)cc1	84.1	–	–	Activity [2]: 37.7%
COc1ccc(NC(=O)c2cncn2[C@H](C)c2ccccc2)cc1	66.5	–	–	Activity [2]: 25.3%
O=C(c1cncn1Cc1ccc(F)cc1F)N1CCN(C2CC2)c2ccccc21	–	–	6.47	pEC50 [4]: < 5.00
C[C@H](c1ccccc1)n1cncc1C(=O)N(C)c1ccc(F)cc1	85.4	70.9	5.98	–
O=C(c1cncn1Cc1cc(Cl)ccc1Cl)N1CCN(C2CC2)c2ccccc21	–	–	8.02	remaining at 2 h [5]: 105%; remaining at 1 h [8]: 112%; Activity [9]: -0.8%; pEC50 [4]: 6.08; Activity [10]: 0.31%; pIC50 (A549): < 4.30; Activity [11]: 2.3%; Activity (Mus musculus [12]): 13.7%; pIC50 (HeLa): < 4.30
COc1ccc(N2CCN(C(=O)c3cncn3[C@H](C)c3ccccc3)CC2)cc1	89.7	79.1	5.36	–
C[C@H](c1ccccc1)n1cncc1C(=O)Nc1cccc(F)c1	56.2	–	–	Activity [2]: 20.1%
C[C@H](c1ccccc1)n1cncc1C(=O)Nc1ccccc1F	48.4	–	–	Activity [2]: 16.5%

Second part, led by results:

Activity [1] [%]	Activity ([2]; filed as agonist) [%]	pEC50 [3]	Structure (SMILES)	also measured
95.3	79.3	5.96	C[C@H](c1ccccc1)n1cncc1C(=O)N1CCN(c2ccccc2F)CC1	–
–	–	5.76	O=C(c1cncn1Cc1ccccc1)N1CCN(C2CC2)c2ccccc21	pEC50 [4]: 5.46
77.1	48.3	–	C[C@H](c1ccccc1)n1cncc1C(=O)N1CCCc2ccccc21	–
49.2	–	–	COc1ccccc1N1CCN(C(=O)c2cncn2[C@H](C)c2ccccc2)CC1	Activity [2]: 17.4%
97.4	89.8	6.48	C[C@H](c1ccccc1)n1cncc1C(=O)N1CCN(C2CC2)c2ccccc21	–
–	–	6.93	O=C(c1cncn1Cc1ccccc1Cl)N1CCN(C2CC2)c2ccccc21	pEC50 [4]: 5.43
–	–	6.25	O=C(c1cncn1Cc1ccc(F)cc1)N1CCN(C2CC2)c2ccccc21	pEC50 [4]: < 5.00
74.5	54.1	–	C[C@H](c1ccccc1)n1cncc1C(=O)N1CCOc2ccccc21	–
